Measurements collected from several papers.
Compare with care: the assays were run in different laboratories.
Target: Cytochrome P450 1A2 (CYP1A2, Homo sapiens, UniProt P05177)
Effect on: enzyme activity
Action: inhibitor
One construct used (P05177 1-516): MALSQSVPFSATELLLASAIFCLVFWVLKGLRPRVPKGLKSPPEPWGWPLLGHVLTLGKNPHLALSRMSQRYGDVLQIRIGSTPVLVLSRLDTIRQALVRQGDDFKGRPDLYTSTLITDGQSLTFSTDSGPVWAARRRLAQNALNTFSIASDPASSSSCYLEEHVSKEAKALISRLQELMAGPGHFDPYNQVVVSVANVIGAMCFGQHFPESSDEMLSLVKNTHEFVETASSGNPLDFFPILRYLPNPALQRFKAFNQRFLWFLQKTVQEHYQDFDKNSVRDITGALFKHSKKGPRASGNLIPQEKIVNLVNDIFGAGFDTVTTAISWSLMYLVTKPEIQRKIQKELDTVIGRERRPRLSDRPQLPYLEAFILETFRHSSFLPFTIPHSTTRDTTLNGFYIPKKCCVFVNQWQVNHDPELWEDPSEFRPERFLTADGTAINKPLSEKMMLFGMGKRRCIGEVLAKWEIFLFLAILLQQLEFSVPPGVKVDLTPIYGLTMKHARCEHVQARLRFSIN

| Structure (SMILES) | assay | system | setting | endpoint | value |
| --- | --- | --- | --- | --- | --- |
| C#Cc1cccc(-c2cc(=O)c3ccccc3o2)c1 | – | – | 6 min, pH 7.6 | Ki | 800 nM |
| NS(=O)(=O)NCCNc1nonc1C(=NO)Nc1ccc(F)c(Br)c1 | fluorescence | – | – | IC50 | > 10 µM |
| CC(CN1c2ccccc2Sc2ccccc21)N(C)C (stereo not drawn) | fluorescence | – | – | IC50 | 1 µM |
| C[C@H]1CN(c2n[nH]c3nc(N[C@H]4CC[C@H](NS(=O)(=O)CCC(F)(F)F)CC4)ncc23)CCO1 | – | – | – | IC50 | > 100 µM |
| COc1ccc2cc3[n+](cc2c1OC)CCc1cc2c(cc1-3)OCO2 | – | – | – | IC50 | > 10 µM |
| CCc1cc(/C(C)=N/OCc2ccc(C3CCCCC3)c(C(F)(F)F)c2)ccc1CN1CC(C(=O)O)C1 | – | human, liver microsomes | 20 min | IC50 | > 1.1 µM |
| CCC(C)(C)C(=O)O[C@H]1C[C@@H](C)C=C2C=C[C@H](C)[C@H](CC[C@@H](O)C[C@@H](O)CC(=O)O)[C@H]21 | fluorescence | – | – | IC50 | > 100 µM |
| COc1ccn2c(Nc3ccccc3F)c(-c3ccncn3)nc2c1 | – | – | – | IC50 | 1.8 µM |
| Nc1nc(N)c2nc(CNc3cccc4ccccc34)cnc2n1 | luciferase | – | – | IC50 | 72.4 µM |
| Cc1cc(C)c2c(c1)[C@@H](N(Cc1cc(C(F)(F)F)cc(C(F)(F)F)c1)c1nnn(C)n1)CCCN2C[C@H]1CC[C@H](C(=O)O)CC1 | – | human, liver microsomes | pH 7.4 | Ki | 7100 nM |
| COc1ccc2c(Cc3ccccc3F)c3n(c(=O)c2c1OC)CCc1cc2c(cc1-3)OCO2 | – | – | – | IC50 | > 10 µM |
| C#Cc1ccc2cc(-c3ccccc3)c(=O)oc2c1 | – | – | 6 min, pH 7.6 | Ki | 2970 nM |
